The entries come from a sample that favours hits as a whole.
Dynein cargo inh – dynein cargo transport inhibition; actives 0.47% (n = 220,000); 3617.4 mouse cells, GR-EGFP nuclear translocation imaging; test concentration mostly 20 µM; stimulated with dexamethasone, 1 µM; active compounds read low; z-score, hits read low;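 active = plate z-score of nuclear minus cytoplasmic receptor signal below a set negative limit, without overly bright fluorescence or cell loss, cut at about -3.5 in these data, passing the limit was not always enough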;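 also: z-score of nuclear minus cytoplasmic ring GR-EGFP intensity difference per well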
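Buffer or medium: tet-free medium with charcoal-stripped serum / Also added: dexamethasone agonist, 1.0 µM final, for 30 min / Timing: induction 48 h, compound 1 h, agonist 30 min / Measured by: high-content fluorescence imaging after fixation / Read-out: nuclear-to-cytoplasmic GR-EGFP distribution per well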
B2AR ag – agonists of human beta-2 adrenergic receptor inducing internalization | response, % (concentration not given with the values) | P07550 | actives 0.43% (n = 340,000) | Am2.2-beta2AR cells, FAP receptor internalization, flow cytometry;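 active = response above a set limit, near 3 SD of response in nonfluorescent compounds, cut at about 42% in these data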
CHOP inhibitor – CHOP inhibition in unfolded protein response; CHO-K1 CHOP-promoter luciferase, tunicamycin-induced, 15-18 h; AID 2732; inhibition, % at 10 µM; actives 3.8% (n = 220,000);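 active = compounds that reduced the stress-induced luciferase reporter signal by more than about 70% of percent inhibition, limit read from the data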;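 also: 0% = tunicamycin plus vehicle and 100% = wells without tunicamycin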
CHOP UPR activ – apoptotic UPR (CHOP) activation; activation, % at 10 µM; actives 0.34% (n = 330,000); AID 449763; CHO-CHOP luciferase reporter, luminescence; percent of tunicamycin response over DMSO baseline;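 active = at 10 µM dose, activation of 40% or more, normalized to positive control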;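 also: 100% = tunicamycin at 10 µg/mL and 0% = DMSO alone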
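System: CHO-CHOP luciferase reporter cell line | Buffer or medium: F12 medium containing 10% fetal bovine serum | Doses: One dose, 10 µM in 0.5% DMSO | Times: 6 h compound exposure at 37 °C after overnight seeding | Signal: Luciferase luminescence | Read-out: % activation vs tunicamycin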
pCIP destab – lowers stability of the mouse p/CIP coactivator protein; actives 0.01% (n = 290,000); AID 1984; decrease of EGFP signal, % at 10 µM; F442A p/CIP-EGFP cells, EGFP fluorescence, 16 h; Q05BA5;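 active = EGFP signal decrease of at least 30% at 10 µM or well 3 SD below plate mean, unless failing retest; inactive = the rest, including hits failing retest or dose response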
XBP1 UPR activ – adaptive UPR (XBP1) activation; CHO-XBP1 luciferase reporter, IRE1-XBP1 UPR activation, luminescence; percent of tunicamycin response, DMSO as zero; activation, % at 20 µM; actives 0.33% (n = 330,000); AID 463104;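 active = versus positive control, 20 µM dose yields 30% or more activation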;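 also: 100% = tunicamycin at 10 µg/mL and 0% = DMSO only wells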
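Material: CHO-XBP1 cells stably carrying IRE1-XBP1-driven luciferase reporter / Amount: 1000 cells per well / Compound: 20 µM, 1% DMSO / Times: 6 h treatment, 37 °C / Detection: luciferase luminescence / Measure: % activation of reporter signal versus tunicamycin and DMSO controls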
Beta2AR ag CP1 – activates human beta-2 adrenergic receptor; Am2.2-beta2AR cells, FAP surface receptor, flow cytometry; active compounds read low; actives 25% (n = 1,100); percent response (surface receptor), % at 10 µM; shares compounds with B2AR ag;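 active = surface receptor percent response at or below 58%, roughly 3 SD from nonfluorescent compounds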
FAP fluor counter – fluorescence artifact in beta-2AR agonist FAP counterscreen; shares compounds with B2AR ag; Am2.2 cells, FAP fluorogen flow cytometry; active compounds read low; calls only at 10 µM; 1,100 tested, under 10 active; AID 588765;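 active = percent response below a set limit in fluorescence channel 1 and below 50% in channel 8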
* = called active by the depositor; i = inactive; nt = no result shown.

SMILES	Dynein cargo inh	B2AR ag	CHOP inhibitor	CHOP UPR activ	pCIP destab	XBP1 UPR activ	Beta2AR ag CP1	FAP fluor counter
O=C(COc1ccc(Cl)cc1Br)OCC(=O)c1ccc[nH]1	nt	9	nt	0	nt	-3	nt	nt
Cc1ccc(-c2csc(NC(=O)CCNC(=O)c3ccc(Cl)cc3)n2)cc1	0.13	3	-2	1	-3	-1	nt	nt
COc1ccccc1N1CCN(C(=O)CN(C)S(=O)(=O)c2ccc(C)cc2)CC1	nt	nt	nt	nt	nt	nt	47*	i
CC(=O)Nc1c(O)nc(SCc2ccccc2C#N)[nH]c1=O	0.42	2	16	3	5	-1	nt	nt
CN1CCN(CCc2nc3cc(NC(=O)COc4ccc([N+](=O)[O-])cc4)ccc3n2C)CC1	nt	-2	nt	0	-3	-2	nt	nt
Cc1ccc(S(=O)(=O)NC(C)(C)CN2CCC(Cc3ccccc3)CC2)cc1	0.16	50*	3	2	-18	-1	107	i
Cc1cc(C)n(CCC(=O)N=Nc2c(O)[nH]c3ccccc23)n1	-0.37	-10	-3	0	2	2	nt	nt
Cc1cccc(OCC(=O)Nc2ccccc2N2CCCC2)c1C	nt	32	nt	1	nt	-3	nt	nt
CCOC(=O)c1ccc(N2C(=O)c3n[nH]c(-c4ccco4)c3C2c2cccc([N+](=O)[O-])c2)cc1 (stereo unspecified)	-0.91	85*	71*	2	-7	1	23*	i
CC(=O)Nc1c(C(=O)c2ccc(F)cc2)oc2ccccc12	-0.22	0	14	-3	0	1	nt	nt
CC(C)Oc1ccc(C(CCNCc2ccc(O)cc2)c2ccccc2)cc1 (stereo unspecified)	nt	34	nt	0	11	-4	103	i
CCOC(=O)c1cc(C)sc1/N=C/C1C(=O)CC(C)(C)CC1=O	0.73	-1	28	7	2	1	nt	nt
COc1ccc(CCNCC(O)COc2ccc(OC)cc2C(C)(C)C)cc1 (stereo unspecified)	nt	45*	nt	-1	-6	-1	99	i
COc1ccc(N2CCN(c3ccc(NC(=O)NN)cc3)CC2)cc1	nt	11	nt	2	0	-2	nt	nt
COc1ccc(C(=O)/C=C2\Sc3ccccc3N2C)cc1	-0.17	-8	-4	3	-12	3	nt	nt
Cc1ccc(Nc2nc(N)nc(-c3oc4ccccc4c3C)n2)cc1	0.42	11	-73	7	-23	23	nt	nt
COC(=O)CSc1nc(N)c(C#N)c(-c2ccc(O)cc2)c1C#N	-0.59	67*	12	1	0	1	76	i
Cc1cc([N+](=O)[O-])cnc1Sc1nccn1C	-0.35	12	12	-1	6	-1	nt	nt
COc1cc(C)c(CN2CCN(CC(=O)Nc3ccccc3C(=O)NC3CC3)CC2)cc1OC	nt	-7	nt	-1	nt	-1	nt	nt
O=C(COC(=O)c1ccc(Br)o1)NC1CCCc2ccccc21 (stereo unspecified)	nt	-9	nt	1	nt	0	nt	nt
COCc1cc(CN2CCCC2)c(O)c2ncccc12	0.72	4	nt	-1	-18	2	nt	nt
CC(Oc1ccc(Cl)cc1Cl)c1nc(-c2ccc(NC(=O)c3ccccn3)cc2)no1 (stereo unspecified)	0.18	82*	26	2	5	-1	9.7*	i
COc1ccc(NC(=O)CCC(=O)c2ccc(-c3ccccc3)cc2)cc1	-0.27	0	-6	0	-12	3	nt	nt
CC1(C)SC(=S)N(/N=C/c2ccc(O)cc2)C1N(O)C(=O)Nc1ccc([N+](=O)[O-])cc1 (stereo unspecified)	-1.5	10	48	-2	-4	7	nt	nt
O=C(CCCC(=O)c1ccccc1)NCCc1ccccc1F	nt	-7	nt	2	-4	-3	nt	nt
SMILES	Dynein cargo inh	B2AR ag	CHOP inhibitor	CHOP UPR activ	pCIP destab	XBP1 UPR activ	Beta2AR ag CP1	FAP fluor counter
CC(=O)N1CCN(c2ccccc2NC(=O)COc2ccc(Br)cc2)CC1	1.5	1	-1	1	1	-2	nt	nt
CC1CC(C)CN(C(=O)Cn2cc(C=O)c3ccccc32)C1 (stereo unspecified)	0.94	-1	-16	1	4	1	nt	nt
O=[N+]([O-])c1cnc(Sc2ccncn2)s1	-5.1*	92*	107*	-9	-19	-10	16*	i
Cc1ccc(S(=O)(=O)N2CCCC2C(=O)NCCc2nc3ccccc3[nH]2)cc1 (stereo unspecified)	-0.079	50*	6	1	4	1	117	i
Cc1cc(N/N=C2\CC(C)CC(C)(C)C2)nc2ccccc12 (stereo unspecified)	-0.81	19	47	10	-12	1	nt	nt
CCc1ccc(Nc2ncc3c(n2)CC(c2ccc(OC)cc2)CC3=O)cc1 (stereo unspecified)	-0.21	6	50	1	-4	-1	nt	nt
CC1CCC(C(C)C)C(OC(=O)Cn2c(-c3ccccc3)[n+](C)c3ccccc32)C1 (stereo unspecified)	-0.2	6	54	17	-5	19	nt	nt
NC(=O)C(=O)O	nt	nt	2	nt	nt	nt	nt	nt
O=[N+]([O-])c1cc2cccnc2c2ncccc12	-0.56	nt	10	2	3	-3	nt	nt
O=C(Nc1ccc2nc(SCc3ccc(Cl)cc3)sc2c1)c1ccccc1C(=O)N1CCOCC1	1.6	107*	30	-3	-9	1	17*	i
O=C(c1ccc(OC2CCN(Cc3ccc(F)cc3)CC2)cc1)N1CCCC1	nt	43*	nt	1	-1	-2	46*	i
CCN(CC)CCC(=O)NN	-0.55	-158	12	-1	-6	6	nt	nt
Cn1cccc1Cc1nnc(SCC(=O)Nc2cccc(F)c2)n1-c1ccc(F)cc1	-0.5	5	37	0	8	-2	nt	nt
Cc1ccc(/C(=N/Nc2ncnc3ccccc23)C(=O)O)cc1	nt	2	nt	5	-3	3	94	i
O=C(CN1CCN(c2ccccc2O)CC1)Nc1ccnn1C1CCCC1	nt	2	nt	1	nt	1	nt	nt
COC(=O)c1ccc(COc2cc(O)c3c(c2)OC(C)(C)CC3=O)cc1	-0.3	45*	49	1	-17	7	106	i
